Data taken from the RNAGym collection of RNA variant scans (doi:10.1126/science.aae0568).
This sample holds only a part of the variants without activity.

B1: tRNA (parent)
chain: GUUCCGUUGGCGUAAUGGUAACGCGUCUCCCUCCUAAGGAGAAGACUGCGGGUUCGAGUCCCGUACGGAACG

Variants of: B1
Assay: yeast fitness relative to wild type (ratio to wild type); higher = fitter; tRNA-Arg(CCU), competitive growth, 37 C, YPD
How it was run: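 Genotype frequency changes were the basis for Darwinian fitness relative to wild type. The frequencies came from 100-nucleotide paired-end sequencing of gene amplicons from the start population and each end population of pooled yeast strains with tRNA-Arg(CCU) gene variants at the native locus. Competition ran in YPD at 37°C for 24 hours in six replicates, genotypes needed ≥ 100 starting reads, and estimates < 0.5 were set to 0.5.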
In the case of GUUCCGUUGGAGUAAUGGUAACGCGUCUCCCUCGUAAGGAGAAGACUGCGGGUUCGAGGCCCGUACGGAACG [C11A C34G U59G], the yeast fitness is reported as no more than 0.5. GUUCCGUUGGAAUAAUGGUAACACGUCUCCCUGCUAAGGAGAAGCCUGCGGGUUCGAGUCCCGUACGGAACG [C11A G12A G23A C33G A45C] gave a yeast fitness of no more than 0.5. With GUUCCGUUGGAGUAAUGCUAACGCGUAUCCCUCCUAAGGAGAAGACUACGGGUCCGAGUCCCGUACGGAACG [C11A G18C C27A G48A U54C] the yeast fitness was 0.76. GUUCCGUUGGAGUAAUGAUAACGCGUUUCCCUCGUAAGGAGCAGACUGCGGGUUCGAGUCCCGUACGGAACG [C11A G18A C27U C34G A42C] gave a yeast fitness of no more than 0.5. In the case of GUUCCGUUGGAGUAAUGGUAACGCGUCUCCCUCCUAAGGAGAAGACUGCGGGUUCGAGUCACGUACGGAACG [C11A C61A], the yeast fitness is reported as 0.613. GUUCCGUUGGAGUAAUGGUAACGCGUCUCCCUCCUAAGGAGAAGACUGCGGGUUCGAGUCUCGUACGGAACG [C11A C61U] gave a yeast fitness of 0.621. GUUCCGUUGGAGUAAUGGUAACGCCUCUCCCUCCUAAGGAGAAGAUUGCAGGUUCGAGUCCCGUACGGAACG [C11A G25C C46U G50A] showed a yeast fitness of no more than 0.5. GUUCCGUUGGAGUAAUGGUAACGCCUCUCCCUCCUAAGGAGAAGACUGCGGGUUCGUGUCCCGUACGGAACG [C11A G25C A57U] gave a yeast fitness of 0.513. Work on GUUCCGUUGGAGUAAUGGUAACGCGUCUCCCUCCUAAAGUGAAGACUGCCGGUUCGAGUGCCGUACGGAGCG [C11A G38A A40U G50C C60G A70G] yielded a yeast fitness of no more than 0.5. For GUUCCGUUGGAGUAAUCGUAAGCCGUCUCCCUCCUAAGGAGAAGACUGCGGGUUCGACUCCCGUACGGAGCG [C11A G17C C22G G23C G58C A70G], the yeast fitness was no more than 0.5. With GUUCCGUUGGACUAAUGGUAACGCGUCUCCCUUCUAAGGAGACGACUGCGGGUUCGAGUCCCGUACGGAACG [C11A G12C C33U A43C] the yeast fitness was no more than 0.5. GUUCCGUUGGAGUAAUGAUAACGCGUCUCCCUCCUUAGGACAAGACUGCGGGUUUGAGUCCCGCACGGAACG [C11A G18A A36U G41C C55U U64C] showed a yeast fitness of no more than 0.5. Work on GUUCCGUUGGAGUAAUAGUAACGCGUCUCCCUCCUAAGGAGAAGACUGCGGGUUCGAGUCCUGUAUGGAACG [C11A G17A C62U C66U] yielded a yeast fitness of no more than 0.5. Work on GUUCCGUUGGAGUAAUGGUAACGCGUCUCCCUCCUAAGGAGAAGACUGCGGGUUCGAGUCGCGUCCGGAACG [C11A C61G A65C] yielded a yeast fitness of 0.567. GUUCCGUUGGAGUAAUGGUAACGCAUCUCCCUCCUAAGGAGAAGACUGCGGGAUCGAGUCCCGUACGGAACG [C11A G25A U53A] gave a yeast fitness of no more than 0.5. Work on GUUCCGUUGGAGUAAUGGUAACGCGUCUCCCUCCUAAGGAGAAGACUGCGGGUUCGAGUACCGUACGGAACG [C11A C60A] yielded a yeast fitness of no more than 0.5. Work on GUUCCGUUGGAGUAAUGGUAACGCCUCUCCCUCCUAAGGAGAAAACUGCGGGUUCGGGUCCCGUACGGAACG [C11A G25C G44A A57G] yielded a yeast fitness of no more than 0.5. GUUCCGUUGGAGUAAUGGUAACGCGUCUCCCUCCUAAGGAGAAGACUGCGGGUUCGAGUCCCGUAGGGAACG [C11A C66G] gave a yeast fitness of 0.613. GUUCCGUUGGAGUAAUGGUAACGCGUCUCCCUCCUAAGGAGAAGACUGCGGGUUCGAGUCGCGUCCGGACCG [C11A C61G A65C A70C] showed a yeast fitness of no more than 0.5. For GUUCCGUUGGAGUAAUGGUAACGCGUCUCCCUCCUAAGGAGAAGACUGCGGGUUCGAGUCCGGUACGGUACG [C11A C62G A69U], the yeast fitness was no more than 0.5. With GUUCCGUUGGAGUAAUGGUAACGCGUCUCCCUCCUAAGGAGAAAACUACGGGUUCGAGUCCCGUACGGAACG [C11A G44A G48A] the yeast fitness was 0.68. Work on GUUCCGUUGGAGUAAUGGUAACGCGUCUCCCUCCUAAGGAGAAGACUGCGGGUUGGAGUCCCGUAAGGAACG [C11A C55G C66A] yielded a yeast fitness of no more than 0.5. With GUUCCGUUGGAGUAAUGGUAACGCGUCUCCCUCCUAAGGAGAAGACUGCGGGUUCGAGUCUCGUGCCGAACG [C11A C61U A65G G67C] the yeast fitness was no more than 0.5. In the case of GUUCCGUUGGACUAAUGGUAACGCGUCUCCCUCCUAAGGAGAAGACUGCGGGUUCGAGUCCCGUACGGAACG [C11A G12C], the yeast fitness is reported as 0.612. Work on GUUCCGUUGGAGUAAUGGUAACGCGUCUCCCUCCUAAGGAGAAGAAUGCGGGUUCGAGUCCCGUACGGAACG [C11A C46A] yielded a yeast fitness of 0.745. GUUCCGUUGGAGUAAUGGUAACGCGUCUCCCUCCUAAGGAGAAGAGUGCGGGUUCGAGUCCCGUACGGAACG [C11A C46G] showed a yeast fitness of 0.651. In the case of GUUCCGUUGGAGUAAUGGUAACGCGUCUCCCUCCUAAGGAGAAGACUGCGGGUUCGAAUCCCGUACGUAACG [C11A G58A G68U], the yeast fitness is reported as no more than 0.5. Work on GUUCCGUUGGAGUAAUGGUAACGCGUCUCCCUCCUAAGGAGAAGACUGCGGGUUCGAAUCCCGUACGAAACG [C11A G58A G68A] yielded a yeast fitness of 0.621. Work on GUUCCGUUGGAGUAAUGCUAACGCGUGUCCCUCCUAAGGAGAAGACUGCGGGUUCGAGUCCCGUACGGAACG [C11A G18C C27G] yielded a yeast fitness of 0.64. Variant GUUCCGUUGGAGUAAUGGUAACACGUCUCCCUCCUAAGGAGAUGACUGCGGGUUCGAGUCCCGUACGGAACG [C11A G23A A43U] has a yeast fitness of no more than 0.5. For GUUCCGUUGGAAUAAUGGUAACGCGUCUCCCUCCUAAGGAGAAGACUACAGGUUCGAGUCCCGUACGGAACG [C11A G12A G48A G50A], the yeast fitness was no more than 0.5. Variant GUUCCGUUGGAAUAAUGGUCACGCGUCUUCCUCCUAAGGAGAAGACUGCGGGUUCGAGUCCCGUACGGAACG [C11A G12A A20C C29U] has a yeast fitness of no more than 0.5. For GUUCCGUUGGAGUAAUGGUAACGCGUCUCCCUCCUAAGGAGAAGACUGCGAGAUCGAGUCCCGUACGGAACG [C11A G51A U53A], the yeast fitness was no more than 0.5. With GUUCCGUUGGAGUAAUGGUAACGCGUCUCCCUCCUAAGGAGAAGACUGCGAGUUCGAGUCCCGUUCGGAACG [C11A G51A A65U] the yeast fitness was no more than 0.5. For GUUCCGUUGGAGUAAUGGUAACGCCCCUUCCUCCUAAGGAGAAGACUGCGGGUUCGAGUCCCGUCCGGAUCG [C11A G25C U26C C29U A65C A70U], the yeast fitness was 0.558. GUUCCGUUGGAGUAAUGGUAACGCGUCUCCCUCCUAAGGAGAAGACUGCGGGUUCGAGUCCAGUACGGAUCG [C11A C62A A70U] showed a yeast fitness of no more than 0.5. GUUCCGUUGGAGUAAUGAUAACGCGUCUCCUUCCUAAGGAGAAGACUGCGGGUUCGAGUCCCGUACGGCACG [C11A G18A C31U A69C] gave a yeast fitness of 0.605. In the case of GUUCCGUUGGAGUAAUGGUAACCCGUCUCCCUCCUAAGGAGAAGACUGCGGCUUCGAGUCCCGUACGGAACG [C11A G23C G52C], the yeast fitness is reported as 0.57.
